ChEMBL document CHEMBL3352550, “Discovery and optimization of 4,5-diarylisoxazoles as potent dual inhibitors of pyruvate dehydrogenase kinase and heat shock protein 90” (J Med Chem, 2014)
pIC50: −log10 of the molar value. Activity calls are given as the source filed them. The calls are words filed in the database; no cut-off is given here.

Columns and labels:
[1] = molecular target: [Pyruvate dehydrogenase (acetyl-transferring)] kinase isozyme 3, mitochondrial (Homo sapiens, UniProt Q15120); test: Inhibition of PDHK3 (unknown origin)
Method in brief: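 PDHK3 was expressed in E. coli as a His6-SUMO fusion and purified on nickel resin. The substrate was His6-SUMO-PDHA1, immobilized at 0.5 µg/well, with enzyme at 0.25 µg/well and 10 µM ATP in 50 mM HEPES, 10 mM MgCl2 and 1 mM EGTA. Phosphorylation was detected with anti-p-PDHA1(S293) for 1 h, then HRP secondary antibody for 1 h. Colour was developed with o-phenylenediamine and read at OD490. IC50 came from a four-parameter fit.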

[2] = molecular target: T1, [Pyruvate dehydrogenase (acetyl-transferring)] kinase isozyme 1, mitochondrial (Homo sapiens, UniProt Q15118); test: Inhibition of PDHK1 (unknown origin)
[3] = molecular target: T1, [Pyruvate dehydrogenase (acetyl-transferring)] kinase isozyme 1, mitochondrial; test: Inhibition of recombinant PDHK1 (unknown origin) expressed in Escherichia coli at 10 uM incubated for 1 hr by ELISA
Method in brief: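 Recombinant His6-SUMO-PDHK1 was expressed in E. coli and purified on nickel resin. It was used at 0.25 µg/well on immobilized PDHA1 substrate (0.5 µg/well) with 10 µM ATP in 50 mM HEPES, 10 mM MgCl2 and 1 mM EGTA. Compounds were screened at 10 µM and percent inhibition was recorded. Detection used anti-p-PDHA1(S293) for 1 h and HRP secondary antibody for 1 h, then o-phenylenediamine, read at OD490.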

Heat shock protein HSP90 [4] = molecular target: T2, Heat shock protein HSP90 (Homo sapiens, UniProt P07900+P08238); test: Inhibition of geldanamycin-BODIPY binding to full-length HSP90 (unknown origin) by fluorescence polarization based competition assay; assay type: protein assay
Method in brief: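 Fluorescence polarization competition using full-length HSP90 and geldanamycin-BODIPY as probe.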

[5] = molecular target: T1, [Pyruvate dehydrogenase (acetyl-transferring)] kinase isozyme 1, mitochondrial; test: Inhibition of recombinant PDHK1 (unknown origin) expressed in Escherichia coli incubated for 1 hr by ELISA
NCI-H1299 [6] = test: Increase in oxygen consumption rate/extracellular acidification rate ratio in human NCI-H1299 cells at incubated for 12 hrs; assay type: functional, cell-based
NCI-H1299 [7] = test: Increase in oxygen consumption rate in human NCI-H1299 cells at 10 mM incubated for 12 hrs; assay type: functional, cell-based
Method in brief: (§1)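 NCI-H1299 cells were pre-treated with compound for 12 h, then oxygen consumption rate and extracellular acidification rate were read on an XF96 extracellular flux analyzer.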

NCI-H1299 [8] = test: Reduction in extracellular acidification rate in human NCI-H1299 cells at 10 mM incubated for 12 hrs; assay type: functional, cell-based; method in brief: as §1
[9] = molecular target: T1, [Pyruvate dehydrogenase (acetyl-transferring)] kinase isozyme 1, mitochondrial; settings: NCI-H1299, 10 mM
Heat shock protein HSP90 [10] = molecular target: T2, Heat shock protein HSP90; test: Inhibition of HSP90 in human NCI-H1299 cells assessed as reduction in HER2 protein levels at 10 uM incubated for 12 hrs by immunoblotting method; assay type: cell-based
Method in brief: (§2)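 NCI-H1299 cells were treated for 12 h and lysed in RIPA buffer with protease inhibitors. Equal protein was loaded per lane, run on a gel and transferred to nitrocellulose. Membranes were blocked in TBST with 3% BSA for 1 h at room temperature, then probed with primary antibody for 2 h and secondary antibody for 1 h, both at room temperature. Bands were detected by ECL.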

[11] = Efflux ratio in human Caco2 cells; settings: Caco-2
[12] = Apparent permeability from apical to basolateral side in human Caco2 cells; settings: Caco-2
Heat shock protein HSP90 [13] = molecular target: T2, Heat shock protein HSP90; test: Inhibition of HSP90 in human NCI-H1299 cells assessed as reduction in AKT protein levels at 10 uM incubated for 12 hrs by immunoblotting method; assay type: cell-based; method in brief: as §2
Heat shock protein HSP90 [14] = molecular target: T2, Heat shock protein HSP90; test: Inhibition of HSP90 in human NCI-H1299 cells assessed as reduction in c-MET protein levels at 10 uM incubated for 12 hrs by immunoblotting method; assay type: cell-based; method in brief: as §2
Heat shock protein HSP90 [15] = molecular target: T2, Heat shock protein HSP90; test: Inhibition of HSP90 in human NCI-H1299 cells assessed as increase in HSP70 protein levels at 10 uM incubated for 12 hrs by immunoblotting method; assay type: cell-based; method in brief: as §2
[16] = Apparent permeability from basolateral to apical side in human Caco2 cells; settings: Caco-2
NCI-H1299 [17] = test: Reduction in oxygen consumption rate in human NCI-H1299 cells incubated for 12 hrs; assay type: functional, cell-based
Method in brief: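 Cells pre-treated with varying concentrations of compound for 12 h, then oxygen consumption rate and extracellular acidification rate measured on an XF96 extracellular flux analyzer; ECAR/OCR ratio calculated from these readings.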

T1 sequence (Q15118 whole entry): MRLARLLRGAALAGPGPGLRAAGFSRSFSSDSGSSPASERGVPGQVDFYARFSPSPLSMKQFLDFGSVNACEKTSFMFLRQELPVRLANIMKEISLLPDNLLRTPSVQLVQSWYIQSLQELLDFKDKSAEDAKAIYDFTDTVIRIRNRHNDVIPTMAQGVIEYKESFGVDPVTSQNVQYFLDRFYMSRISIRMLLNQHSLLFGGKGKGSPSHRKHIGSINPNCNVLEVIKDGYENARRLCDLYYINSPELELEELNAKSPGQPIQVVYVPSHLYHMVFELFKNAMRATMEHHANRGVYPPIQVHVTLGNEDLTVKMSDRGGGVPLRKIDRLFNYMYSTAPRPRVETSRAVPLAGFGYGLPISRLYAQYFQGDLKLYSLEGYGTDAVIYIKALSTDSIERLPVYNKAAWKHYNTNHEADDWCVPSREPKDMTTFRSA
Chain of [Pyruvate dehydrogenase (acetyl-transferring)] kinase isozyme 3, mitochondrial (Q15120 whole entry, the tested form may be a part): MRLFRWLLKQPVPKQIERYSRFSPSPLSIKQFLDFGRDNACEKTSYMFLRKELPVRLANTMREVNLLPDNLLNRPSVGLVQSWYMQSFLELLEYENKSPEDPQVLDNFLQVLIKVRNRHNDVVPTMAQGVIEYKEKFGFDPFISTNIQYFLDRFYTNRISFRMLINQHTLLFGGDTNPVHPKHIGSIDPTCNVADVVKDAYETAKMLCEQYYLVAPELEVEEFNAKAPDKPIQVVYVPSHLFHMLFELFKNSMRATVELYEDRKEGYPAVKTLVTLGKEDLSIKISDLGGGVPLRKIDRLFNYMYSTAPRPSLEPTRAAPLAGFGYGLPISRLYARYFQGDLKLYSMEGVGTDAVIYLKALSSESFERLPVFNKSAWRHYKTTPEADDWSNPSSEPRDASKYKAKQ

Structure (SMILES)	inhibition [3] [%]	IC50 (Heat shock protein HSP90 [4]) [nM]	pIC50 [5]	other results
C[C@@H]1C[C@H]2O[C@@H]2/C=C\C=C\C(=O)Cc2c(Cl)c(O)cc(O)c2C(=O)O1 [RADICICOL]	–	–	–	pIC50 [1]: 3.64; pIC50 [2]: 3.40
O=C(/C=C/c1noc(-c2cc(Cl)c(O)cc2O)c1-c1ccc(O)cc1)N1CCN(c2ccc(Cl)c(Cl)c2)CC1	> 50	3939	5.85	–
COc1ccc(-c2c(/C=C/C(=O)N3CCN(c4ccc(OC)cc4)CC3)noc2-c2cc(Cl)c(O)cc2O)cc1	> 50	700	6.25	–
CC1(C)CC(=O)c2c(C(F)(F)F)nn(-c3ccc(C(N)=O)c(N[C@H]4CC[C@H](O)CC4)c3)c2C1	–	–	–	Activity (NCI-H1299 [6]): inactive
COc1ccc(-c2c(/C=C/C(=O)N3CCN(c4ccccn4)CC3)noc2-c2cc(Cl)c(O)cc2O)cc1	> 50	215	5.98	–
COc1ccc(-c2c(/C=C/C(=O)N3CCN(c4ccccc4)CC3)noc2-c2cc(Cl)c(O)cc2O)cc1	> 50	677	5.72	–
COc1ccc(-c2c(/C=C/C(=O)N3CCN(c4cccc(C(F)(F)F)c4)CC3)noc2-c2cc(Cl)c(O)cc2O)cc1	> 50	2255	5.63	–
O=C(O)C(Cl)Cl	–	–	–	inhibition (NCI-H1299 [7]): Active; inhibition (NCI-H1299 [8]): Active; inhibition [9]: Active
COc1ccc(CN2CCC(NC(=O)c3noc(-c4cc(Cl)c(O)cc4O)c3-c3ccc(OC)cc3)CC2)cc1	> 50	16	7.77	inhibition (Heat shock protein HSP90 [10]): Active; efflux ratio [11]: 9.04; Papp A→B [12]: 0.962 ×10⁻⁶ cm/s; inhibition (Heat shock protein HSP90 [13]): Active; inhibition (Heat shock protein HSP90 [14]): Active; inhibition (Heat shock protein HSP90 [15]): Active; Papp B→A [16]: 8.7 ×10⁻⁶ cm/s
O=C(/C=C/c1noc(-c2cc(Cl)c(O)cc2O)c1-c1ccc(O)cc1)N1CCN(c2ccccn2)CC1	> 50	357	6.06	–
COc1ccc(-c2c(C(=O)NC3CCN(S(C)(=O)=O)CC3)noc2-c2cc(Cl)c(O)cc2O)cc1	> 50	45	6.89	–
COc1ccc(N2CCN(C(=O)/C=C/c3noc(-c4cc(Cl)c(O)cc4O)c3-c3ccc(O)cc3)CC2)cc1	> 50	576	6.02	–
COc1ccc(-c2c(C(=O)NC3CCN(Cc4ccc(Cl)cc4Cl)CC3)noc2-c2cc(Cl)c(O)cc2O)cc1	> 50	127	6.80	–
COc1ccc(-c2c(C(=O)Nc3ccc(N(C)C)cc3)noc2-c2cc(Cl)c(O)cc2O)cc1	> 50	91	6.42	–
COc1c(C)cnc(Cn2cnc3c(Cl)nc(N)nc32)c1C	–	–	–	inhibition (NCI-H1299 [17]): Active
COc1ccc(-c2c(C(=O)NC3CCN(CC(C)C)CC3)noc2-c2cc(Cl)c(O)cc2O)cc1	> 50	23	7.17	–
COc1ccc(-c2c(C(=O)NC3CCN(C(C)=O)CC3)noc2-c2cc(Cl)c(O)cc2O)cc1	> 50	25	6.68	–

Structure (SMILES)	inhibition [3] [%]	IC50 (Heat shock protein HSP90 [4]) [nM]	pIC50 [5]	other results
COc1ccc(-c2c(/C=C/C(=O)N3CCN(c4ccc(Cl)c(Cl)c4)CC3)noc2-c2cc(Cl)c(O)cc2O)cc1	> 50	4232	5.37	–
O=C(/C=C/c1noc(-c2cc(Cl)c(O)cc2O)c1-c1ccc(O)cc1)N1CCN(c2cccc(C(F)(F)F)c2)CC1	> 50	1859	5.53	–
O=C(/C=C/c1noc(-c2cc(Cl)c(O)cc2O)c1-c1ccc(O)cc1)N1CCN(c2ncccn2)CC1	> 50	338	6.28	–
COc1ccc(-c2c(/C=C/C(=O)N3CCN(c4cccc(OC)c4)CC3)noc2-c2cc(Cl)c(O)cc2O)cc1	> 50	718	6.31	–
COc1ccc(-c2c(C(=O)NC3CCN(Cc4ccncc4)CC3)noc2-c2cc(Cl)c(O)cc2O)cc1	> 50	15	7.23	–
COc1ccc(-c2c(C(=O)NC3CCN(Cc4ccccc4)CC3)noc2-c2cc(Cl)c(O)cc2O)cc1	> 50	36	7.60	inhibition (Heat shock protein HSP90 [10]): Active; inhibition (Heat shock protein HSP90 [13]): Active; inhibition (Heat shock protein HSP90 [14]): Active; inhibition (Heat shock protein HSP90 [15]): Active
CC(C)NCCCn1c(Sc2cc3c(cc2I)OCO3)nc2c(N)ncnc21	–	–	–	inhibition (NCI-H1299 [17]): Active
CO[C@H]1/C=C\C=C(/C)C(=O)NC2=CC(=O)C(NCCN(C)C)=C(C[C@@H](C)C[C@H](OC)[C@H](O)[C@@H](C)/C=C(\C)[C@@H]1OC(N)=O)C2=O	–	–	–	inhibition (NCI-H1299 [17]): Active
COc1ccc(-c2c(C(=O)NCc3ccc(Cl)cc3Cl)noc2-c2cc(Cl)c(O)cc2O)cc1	> 50	1600	6.21	–
COc1cccc(N2CCN(C(=O)/C=C/c3noc(-c4cc(Cl)c(O)cc4O)c3-c3ccc(O)cc3)CC2)c1	> 50	666	6.11	inhibition (Heat shock protein HSP90 [10]): Active; efflux ratio [11]: 2.29; Papp A→B [12]: 6.54 ×10⁻⁶ cm/s; inhibition (Heat shock protein HSP90 [13]): Active; inhibition (Heat shock protein HSP90 [14]): Active; inhibition (Heat shock protein HSP90 [15]): Active; Papp B→A [16]: 15 ×10⁻⁶ cm/s
COc1ccc(-c2c(C(=O)N3CCC(Cc4ccccc4)CC3)noc2-c2cc(Cl)c(O)cc2O)cc1	< 50	> 10000	< 5.00	–
CCNC(=O)N1CCC(NC(=O)c2noc(-c3cc(Cl)c(O)cc3O)c2-c2ccc(OC)cc2)CC1	> 50	20	6.82	–
COc1ccc(-c2c(C(=O)NC3CCN(CC4CC4)CC3)noc2-c2cc(Cl)c(O)cc2O)cc1	> 50	39	7.55	inhibition (Heat shock protein HSP90 [10]): Active; inhibition (Heat shock protein HSP90 [13]): Active; inhibition (Heat shock protein HSP90 [14]): Active; inhibition (Heat shock protein HSP90 [15]): Active
COc1ccc(-c2c(/C=C/C(=O)N3CCN(c4ncccn4)CC3)noc2-c2cc(Cl)c(O)cc2O)cc1	> 50	208	5.97	inhibition (Heat shock protein HSP90 [10]): Active; efflux ratio [11]: 0.74; Papp A→B [12]: 6.9 ×10⁻⁶ cm/s; inhibition (Heat shock protein HSP90 [13]): Active; inhibition (Heat shock protein HSP90 [14]): Active; inhibition (Heat shock protein HSP90 [15]): Active; Papp B→A [16]: 5.09 ×10⁻⁶ cm/s
CC(C)c1cc(-c2n[nH]c(=O)n2-c2ccc3c(ccn3C)c2)c(O)cc1O	–	–	–	Activity (NCI-H1299 [6]): inactive
COc1ccc(-c2c(/C=C/C(=O)N3CCN(c4ccccc4OC)CC3)noc2-c2cc(Cl)c(O)cc2O)cc1	> 50	596	6.07	–
COc1ccc(-c2c(C(=O)Nc3ccncc3)noc2-c2cc(Cl)c(O)cc2O)cc1	> 50	154	6.24	–
